Tests used:
[1] = test system: U-266; assay: Antiproliferative activity against human U266 cells after 48 hrs by SRB assay; type: functional; settings: U-266, 48 h
Outline: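 Cells were exposed to test compounds at the indicated concentrations for 48 h. They were then fixed with 10% trichloroacetic acid, stained 30 min with 0.4% SRB in 1% AcOH, and washed with 1% AcOH. Bound dye was solubilized in 10 mM Tris base and OD read at 510 nm. Lines cultured in RPMI 1640 with 20% FBS and penicillin/streptomycin, 37°C, 5% CO2.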

[2] = biological target: Histone deacetylase 5 (Homo sapiens, UniProt Q9UQL6); assay: Inhibition of recombinant human C-terminal His-tagged HDAC5 (656 to 1122 residues) expressed in insect cells using Boc-K(Ac)-AMC as substrate after 60 mins by fluorescence assay
Chain of Histone deacetylase 5 (Q9UQL6 whole entry, the tested form may be a part): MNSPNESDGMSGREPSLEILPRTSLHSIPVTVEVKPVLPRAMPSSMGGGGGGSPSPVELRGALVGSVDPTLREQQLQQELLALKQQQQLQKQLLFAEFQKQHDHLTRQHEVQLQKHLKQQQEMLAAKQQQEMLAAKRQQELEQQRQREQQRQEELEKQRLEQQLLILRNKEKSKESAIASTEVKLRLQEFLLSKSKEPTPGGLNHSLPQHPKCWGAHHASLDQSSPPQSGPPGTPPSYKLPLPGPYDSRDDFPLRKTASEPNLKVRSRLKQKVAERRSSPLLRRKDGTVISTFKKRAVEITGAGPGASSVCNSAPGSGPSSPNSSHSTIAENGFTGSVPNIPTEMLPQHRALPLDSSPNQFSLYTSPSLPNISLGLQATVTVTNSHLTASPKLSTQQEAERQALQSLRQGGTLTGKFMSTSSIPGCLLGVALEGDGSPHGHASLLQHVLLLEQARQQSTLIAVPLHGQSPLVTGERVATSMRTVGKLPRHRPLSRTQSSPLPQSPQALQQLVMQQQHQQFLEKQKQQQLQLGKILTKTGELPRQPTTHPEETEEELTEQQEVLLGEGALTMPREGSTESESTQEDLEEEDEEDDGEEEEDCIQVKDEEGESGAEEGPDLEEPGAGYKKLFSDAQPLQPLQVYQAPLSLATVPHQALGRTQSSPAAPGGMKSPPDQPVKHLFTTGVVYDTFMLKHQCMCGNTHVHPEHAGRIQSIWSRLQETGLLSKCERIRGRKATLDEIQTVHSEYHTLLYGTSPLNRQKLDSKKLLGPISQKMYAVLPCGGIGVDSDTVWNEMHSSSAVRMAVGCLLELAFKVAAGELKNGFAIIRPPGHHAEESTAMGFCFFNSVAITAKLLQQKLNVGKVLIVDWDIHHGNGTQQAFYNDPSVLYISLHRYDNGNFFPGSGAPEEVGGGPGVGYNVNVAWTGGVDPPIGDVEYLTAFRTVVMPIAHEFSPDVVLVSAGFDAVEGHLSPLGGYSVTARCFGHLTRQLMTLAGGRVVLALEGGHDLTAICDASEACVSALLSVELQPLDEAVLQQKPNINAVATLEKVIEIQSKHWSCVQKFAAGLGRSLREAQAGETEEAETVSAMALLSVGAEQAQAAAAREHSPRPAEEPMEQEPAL

[3] = biological target: T1, Protein deacetylase HDAC6 (Homo sapiens) (UniProt Q9UBN7); assay: Inhibition of HDAC6 in human RPMI8226 cells assessed as increase in acetylated tubulin level by immunoblot analysis relative to control; type: cell-based
T1 sequence (whole entry): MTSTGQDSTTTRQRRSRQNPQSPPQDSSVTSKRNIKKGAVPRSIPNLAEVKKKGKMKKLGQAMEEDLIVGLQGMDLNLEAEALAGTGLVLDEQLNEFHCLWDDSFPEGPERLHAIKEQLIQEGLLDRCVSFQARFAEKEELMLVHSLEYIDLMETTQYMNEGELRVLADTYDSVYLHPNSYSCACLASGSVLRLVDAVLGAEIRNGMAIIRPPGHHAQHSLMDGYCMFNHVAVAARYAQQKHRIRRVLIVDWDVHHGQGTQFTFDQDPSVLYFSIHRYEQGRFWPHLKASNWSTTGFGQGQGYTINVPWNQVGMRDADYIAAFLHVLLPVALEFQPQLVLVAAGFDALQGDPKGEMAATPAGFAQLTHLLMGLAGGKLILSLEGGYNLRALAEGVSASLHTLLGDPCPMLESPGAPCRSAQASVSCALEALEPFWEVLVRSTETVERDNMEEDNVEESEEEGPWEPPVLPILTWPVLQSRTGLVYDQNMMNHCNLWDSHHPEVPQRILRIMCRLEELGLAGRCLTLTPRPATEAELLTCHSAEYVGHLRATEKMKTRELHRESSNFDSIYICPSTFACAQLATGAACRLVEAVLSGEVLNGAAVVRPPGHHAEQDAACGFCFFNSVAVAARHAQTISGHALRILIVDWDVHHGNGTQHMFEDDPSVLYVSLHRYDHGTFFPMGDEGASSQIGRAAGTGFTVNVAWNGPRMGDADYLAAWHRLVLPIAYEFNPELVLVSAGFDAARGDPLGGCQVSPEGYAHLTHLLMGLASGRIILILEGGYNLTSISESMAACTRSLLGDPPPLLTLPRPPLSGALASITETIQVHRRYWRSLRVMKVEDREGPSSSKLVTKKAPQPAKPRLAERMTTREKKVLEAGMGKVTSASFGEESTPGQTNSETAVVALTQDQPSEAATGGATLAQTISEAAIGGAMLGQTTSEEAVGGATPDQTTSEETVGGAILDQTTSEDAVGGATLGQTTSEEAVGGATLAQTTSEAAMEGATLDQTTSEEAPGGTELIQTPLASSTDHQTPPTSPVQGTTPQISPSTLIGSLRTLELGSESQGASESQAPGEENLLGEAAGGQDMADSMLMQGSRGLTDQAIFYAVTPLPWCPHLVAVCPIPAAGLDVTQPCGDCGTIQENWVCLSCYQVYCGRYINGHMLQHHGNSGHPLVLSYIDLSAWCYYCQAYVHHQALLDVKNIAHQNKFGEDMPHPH
Outline: (§1)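 Multiple myeloma cells harvested in Tris-HCl lysis buffer (pH 7.4) with protease and phosphatase inhibitors, then centrifuged 17,000 g for 30 min at 4 °C. Lysates immunoblotted with specific antibodies for acetylated α-tubulin. Signal detected by ECL on film.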

[4] = biological target: T1, Protein deacetylase HDAC6 (Homo sapiens); assay: Inhibition of HDAC6 in human NCI-H929 cells assessed as increase in acetylated tubulin level by immunoblot analysis relative to control; type: cell-based; outline: as §1
[5] = biological target: T1, Protein deacetylase HDAC6 (Homo sapiens); assay: Inhibition of HDAC6 in human U266 cells assessed as increase in acetylated tubulin level by immunoblot analysis relative to control; type: cell-based; outline: as §1
[6] = biological target: T2, NAD-dependent protein deacetylase sirtuin-1 (Homo sapiens, UniProt Q96EB6); assay: Inhibition of recombinant human N-terminal His-tagged SIRT1 (1 to 747 end residues) expressed in Escherichia coli using Ac-RHK-K(Ac)-AMC as substrate after 30 mins in presence of NAD+ by fluorescence assay
T2 sequence (Q96EB6 whole entry): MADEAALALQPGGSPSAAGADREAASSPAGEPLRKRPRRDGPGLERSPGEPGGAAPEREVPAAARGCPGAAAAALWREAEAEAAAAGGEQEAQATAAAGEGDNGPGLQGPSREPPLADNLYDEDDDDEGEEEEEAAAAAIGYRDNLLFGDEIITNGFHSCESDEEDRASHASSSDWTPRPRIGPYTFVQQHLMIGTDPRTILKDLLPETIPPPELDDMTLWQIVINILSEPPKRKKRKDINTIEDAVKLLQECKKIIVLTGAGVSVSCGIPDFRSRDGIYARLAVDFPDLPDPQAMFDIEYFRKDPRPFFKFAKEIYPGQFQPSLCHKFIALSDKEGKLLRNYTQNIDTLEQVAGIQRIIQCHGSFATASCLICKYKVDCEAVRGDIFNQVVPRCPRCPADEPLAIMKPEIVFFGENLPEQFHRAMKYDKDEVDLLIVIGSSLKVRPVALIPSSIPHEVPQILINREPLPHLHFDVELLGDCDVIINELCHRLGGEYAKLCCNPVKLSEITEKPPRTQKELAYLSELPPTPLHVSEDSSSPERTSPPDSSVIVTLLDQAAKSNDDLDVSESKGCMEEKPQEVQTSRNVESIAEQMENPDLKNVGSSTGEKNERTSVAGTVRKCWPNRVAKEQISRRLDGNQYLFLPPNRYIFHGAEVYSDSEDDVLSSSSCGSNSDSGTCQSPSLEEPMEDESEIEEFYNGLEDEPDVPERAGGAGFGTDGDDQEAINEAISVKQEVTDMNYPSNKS

[7] = biological target: Histone deacetylase 9 (Homo sapiens, UniProt Q9UKV0); assay: Inhibition of HDAC9 (unknown origin)
Chain of Histone deacetylase 9 (Q9UKV0 whole entry): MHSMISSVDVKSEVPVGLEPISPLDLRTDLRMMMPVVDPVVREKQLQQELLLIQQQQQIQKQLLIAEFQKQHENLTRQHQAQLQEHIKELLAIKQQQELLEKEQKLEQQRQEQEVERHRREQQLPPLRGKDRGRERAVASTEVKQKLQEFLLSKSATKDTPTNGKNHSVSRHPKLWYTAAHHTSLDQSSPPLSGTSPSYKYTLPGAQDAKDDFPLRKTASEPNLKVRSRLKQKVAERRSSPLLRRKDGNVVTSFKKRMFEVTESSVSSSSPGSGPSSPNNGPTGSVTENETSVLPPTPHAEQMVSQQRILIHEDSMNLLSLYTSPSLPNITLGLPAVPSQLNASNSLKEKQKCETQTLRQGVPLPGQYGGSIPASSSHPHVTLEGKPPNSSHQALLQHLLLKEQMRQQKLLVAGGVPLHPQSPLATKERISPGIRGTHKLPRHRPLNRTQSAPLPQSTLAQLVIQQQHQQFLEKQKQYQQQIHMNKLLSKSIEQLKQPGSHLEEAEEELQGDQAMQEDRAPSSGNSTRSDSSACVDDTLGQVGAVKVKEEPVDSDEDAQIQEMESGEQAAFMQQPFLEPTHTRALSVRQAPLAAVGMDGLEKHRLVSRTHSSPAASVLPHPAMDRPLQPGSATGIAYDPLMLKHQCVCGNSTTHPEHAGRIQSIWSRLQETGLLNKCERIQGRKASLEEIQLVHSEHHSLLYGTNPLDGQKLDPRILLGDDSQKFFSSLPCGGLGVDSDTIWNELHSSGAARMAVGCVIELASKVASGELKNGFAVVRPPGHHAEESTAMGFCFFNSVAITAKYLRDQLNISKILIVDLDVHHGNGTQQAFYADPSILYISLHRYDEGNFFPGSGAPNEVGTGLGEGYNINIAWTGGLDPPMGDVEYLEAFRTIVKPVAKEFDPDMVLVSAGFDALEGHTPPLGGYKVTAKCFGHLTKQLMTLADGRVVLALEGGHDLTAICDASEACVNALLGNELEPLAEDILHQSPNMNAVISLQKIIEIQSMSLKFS

## O=C(NO)c1ccc(CNc2cccc3ncccc23)cc1
[1]
  GI50: 28.4 µM
[2]
  IC50: 2.25 µM
[3]
  inhibition: Dose-dependent effect
[4]
  inhibition: Dose-dependent effect
[5]
  inhibition: Dose-dependent effect
[6]
  IC50: > 20 µM
[7]
  IC50: 1.92 µM

## O=C(NO)c1ccc(CNc2cccc3cccnc23)cc1
[1]
  GI50: 40.6 µM
[2]
  IC50: 3.11 µM
[3]
  inhibition: Dose-dependent effect
[4]
  inhibition: Dose-dependent effect
[5]
  inhibition: Dose-dependent effect
[6]
  IC50: > 20 µM
[7]
  IC50: 1.53 µM

— ChEMBL document CHEMBL4024792, “(N-Hydroxycarbonylbenylamino)quinolines as Selective Histone Deacetylase 6 Inhibitors Suppress Growth of Multiple Myeloma in Vitro and in Vivo” (J Med Chem, 2018)
